Experimental data as given in publication PMC3906126 (Biochemistry, 2013).
No end group written: not given here.

Tests used:
WW2W domain of WWOX = WW2W domain of WWOX (Homo sapiens, UniProt Q9NZC7, Y85W); assay: ITC binding of ErbB4 PPXY peptides to WW2W; settings: for ΔH: Table 3, pH 7.0, 25°C, mean ± SD, at least three measurements
Method in brief: (§1)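 His-tagged human WWOX constructs: WW1 (residues 16–50), WW1–WW2 tandem (16–91), and WW2 (57–91) carrying Y85W. Expressed in E. coli BL21*(DE3) and purified by Ni-NTA then SEC. 12-mer ErbB4 peptides (4 mM in syringe) injected 25× into 40–60 μM protein at 25 °C. Buffer: 50mM sodium phosphate, 100mM NaCl, 1mM EDTA, 5mM β-mercaptoethanol, pH 7.0. Buffer-titration heats subtracted. One-site fit with stoichiometry fixed at 1 gives Kd and ΔH. At least 3 repeats, SD.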

WW1 domain of WWOX = molecular target: T1, WW1 domain of WWOX (Homo sapiens, UniProt Q9NZC7); assay: ITC binding of ErbB4 PPXY peptides to WW1 domain of WWOX
T1 sequence (Q9NZC7 16-50 limits assumed): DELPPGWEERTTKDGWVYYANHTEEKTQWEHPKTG
Method in brief: as §1

[1] = molecular target: T2, WW1–WW2 tandem module of WWOX (Homo sapiens, UniProt Q9NZC7); assay: ITC binding of ErbB4 PPXY peptides to WW1–WW2 tandem module of WWOX; settings: Table 4, pH 7.0, 25°C, mean ± SD, at least three measurements
T2 sequence (Q9NZC7 16-91): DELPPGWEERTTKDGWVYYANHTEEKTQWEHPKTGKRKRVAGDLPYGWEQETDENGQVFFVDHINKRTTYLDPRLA
Method in brief: as §1

WW2 domain of WWOX = assay: ITC binding of WW1 domain of WWOX to WW2 domain and vice versa; parameters: species or system human

Chain of WW2W domain of WWOX (Q9NZC7 57-91 Y85W limits assumed): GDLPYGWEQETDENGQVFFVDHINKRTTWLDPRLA

Substance	ΔH (WW2W domain of WWOX)	affinity of binding to WW1 domain (in words) (WW1 domain of WWOX)	ΔH [1]	binding between the two WW domains (WW2 domain of WWOX)	affinity for WW2W domain relative to binding of WW1 domain (WW2W domain of WWOX; Tables 1 and 3 compared)	enthalpy released relative to the PY3_WT peptide (WW1 domain of WWOX; ΔH of mutant versus PY3_WT)
H-FNIPPPIYTSRA-OH [ErbB4_PY1]	-4.74 ± 0.52 kcal/mol	in the order of hundreds of micromolar	-7.25 ± 0.88 kcal/mol	–	–	–
H-GHSPPPAYTPMS-OH [ErbB4_PY2]	-8.08 ± 1.09 kcal/mol	in the order of hundreds of micromolar	-4.88 ± 0.28 kcal/mol	–	–	–
H-TVLPPPPYRARN-OH [PY3_A+5]	–	–	–	–	–	more than −5 kcal/mol

Results, then the substance that gave them:

ΔH (WW2W domain of WWOX)	affinity of binding to WW1 domain (in words) (WW1 domain of WWOX)	ΔH [1]	binding between the two WW domains (WW2 domain of WWOX)	affinity for WW2W domain relative to binding of WW1 domain (WW2W domain of WWOX; Tables 1 and 3 compared)	enthalpy released relative to the PY3_WT peptide (WW1 domain of WWOX; ΔH of mutant versus PY3_WT)	Substance
–	–	–	no observable binding	–	–	WW1: WW1 domain (residues 16–50) of human WWOX, recombinant with N-terminal His-tag ({His‑tag}-DELPPGWEERTTKDGWVYYANHTEEKTQWEHPKTG)
-4.15 ± 0.28 kcal/mol	–	-5.00 ± 0.30 kcal/mol	–	more than two-fold stronger	–	H-TVLPPPPYRHRN-OH [ErbB4_PY3]
